{
  "source": "paper PMC4181337",
  "about": "(Metallomics : integrated biometal science, 2013)",
  "key": {"human red blood cells": {"test_system": "human red blood cells", "conditions": "inhibitor of the general anion transporter; cited from earlier work"}, "[1]": {"conditions": "Beagle dog, intravenous, radiolabeled; cited from earlier work"}, "[2]": {"test": "Serum total V pharmacokinetics", "assay_type": "in vivo, human", "procedure,_shortened": "(§1)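 Diabetic patients were dosed with oral VOSO4 for forty days, followed by a sixteen-day washout, with periodic blood sampling. Total V was measured by GFAAS against a same-day standard curve; serum was run directly and whole blood after extra preparation. Decline was fitted to a one-compartment first-order model using the last dosing day plus three later points, giving k and half time. Accumulation was fitted using the washout k. AUC in (ng/mL)days was calculated for the exposure and decline phases.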"}, "[3]": {"test": "Whole blood total V pharmacokinetics", "assay_type": "in vivo, human", "procedure,_shortened": "as §1"}, "[4]": {"test": "24 hour urinary V clearance at steady state", "assay_type": "in vivo, human", "procedure,_shortened": "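Type 2 diabetic patients took VOSO4 orally as tablets with meals, 3 per day, for six weeks. 24 hour urine was collected at steady state, with one to three collections per patient. Urine was analysed directly for total V by Zeeman-corrected GFAAS against a standard curve run the same day. Steady-state urinary V output was taken as the minimum amount absorbed.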"}, "[5]": {"test_system": "patients with type 2 diabetes", "assay_type": "in vivo, human", "procedure,_shortened": "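Patients took placebo, then oral VOSO4 tablets with meals (3/day) for six weeks. They self-monitored blood glucose before meals and at bedtime daily, reported as weekly averages. Two-step euglycemic-hyperinsulinemic clamps were run before and after treatment: overnight low-dose insulin to normalise glucose, then primed-continuous insulin at 0.5 and then 1.0 mU/kg/min, 2 h each. Glucose was checked every 5 min with variable glucose infusion. M was normalised to body mass.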"}, "[6]": {"test_system": "patients with type 2 diabetes", "test": "Adverse symptoms reported during the clinical study", "assay_type": "in vivo, human", "conditions": "doses of V used in this clinical study; not severe enough to drop subjects"}, "[7]": {"test_system": "patients with type 2 diabetes", "conditions": "two higher dose groups (50, 100 mg V), six weeks; cited from earlier work"}, "[8]": {"conditions": "25 mg V/day oral as VOSO4, 6 weeks, group mean"}, "[9]": {"conditions": "25 mg V/day oral as VOSO4, group mean"}, "[10]": {"conditions": "50 mg V/day oral as VOSO4, 6 weeks, group mean ± SD"}, "[11]": {"conditions": "50 mg V/day oral as VOSO4, 6 weeks, individual patient"}, "[12]": {"conditions": "50 mg V/day oral as VOSO4, exposure and decline phases, individual patient"}, "[13]": {"conditions": "50 mg V/day oral as VOSO4, group mean ± SD"}, "[14]": {"conditions": "100 mg V/day oral as VOSO4, 6 weeks, group mean ± SD"}, "[15]": {"conditions": "100 mg V/day oral as VOSO4, 6 weeks, individual patient"}, "[16]": {"conditions": "100 mg V/day oral as VOSO4, exposure and decline phases, individual patient"}, "[17]": {"conditions": "100 mg V/day oral as VOSO4, group mean ± SD"}, "[18]": {"conditions": "patients taking 100 mg V per day"}, "[19]": {"conditions": "of the 8 patients receiving 100 mg V/day"}},
  "note": "Several values for one entry are separate records, joined by “and”; a condition that tells them apart may be missing. Identical values can stand only once.",
  "data": [
    {"smiles": "CC(=O)/C=C(/C)[O-].CC(=O)/C=C(/C)[O-].[O]=[V+2]", "note": "[VO(acac)2]", "values": [
      {"measurement": "uptake by human red blood cells in the presence of DIDS", "setting": "human red blood cells", "result": "no change"}
    ]},
    {"smiles": "[O]=[V]([O-])([O-])[O-]", "note": "[vanadate]", "values": [
      {"measurement": "half time of single exponential decline (majority of the dose)", "setting": "[1]", "result": 24, "unit": "h"},
      {"measurement": "uptake by human red blood cells in the presence of DIDS", "setting": "human red blood cells", "result": "blocked"}
    ]},
    {"smiles": "O=S(=O)([O-])[O-].[O]=[V+2]", "note": "[vanadyl sulfate]", "values": [
      {"measurement": "Pk Serum V", "setting": "[2]; [8]", "result": 18.9, "unit": "ng/mL"},
      {"measurement": "SS Serum V", "setting": "[2]; [8]", "result": 15.4, "unit": "ng/mL"},
      {"measurement": "Pk Serum V", "setting": "[2]; 25 mg V/day oral as VOSO4, 6 weeks, individual patient", "result": "16.7 ng/mL and 21.1 ng/mL"},
      {"measurement": "Ser V t1/2", "setting": "[2]; [9]", "result": 2.7, "unit": "days"},
      {"measurement": "Pk Serum V", "setting": "[2]; [10]", "result": "81.7 ± 40 ng/mL and 81.7 ± 40.5 ng/mL"},
      {"measurement": "SS Serum V", "setting": "[2]; [10]", "result": "63.1 ± 37.8", "unit": "ng/mL"},
      {"measurement": "Pk Serum V", "setting": "[2]; [11]", "result": "125 ng/mL and 87.0 ng/mL and 114 ng/mL and 30.2 ng/mL and 51.7 ng/mL"},
      {"measurement": "AUC Serum V", "setting": "[2]; [12]", "result": "3538 (ng/mL)days and 1747 (ng/mL)days and 3894 (ng/mL)days and 946 (ng/mL)days and 617 (ng/mL)days"},
      {"measurement": "AUC Serum V", "setting": "[2]; [13]", "result": "2149 ± 1494 (ng/mL)days"},
      {"measurement": "Ser V t1/2", "setting": "[2]; [13]", "result": "4.7 ± 1.6", "unit": "days"},
      {"measurement": "ratio of serum AUC to whole blood AUC, mean value", "setting": "[2]; 50 mg dose group", "result": "1.07±0.86 (ng/mL)days"},
      {"measurement": "Pk Serum V", "setting": "[2]; [14]", "result": "319 ± 268", "unit": "ng/mL"},
      {"measurement": "SS Serum V", "setting": "[2]; [14]", "result": "314 ± 178", "unit": "ng/mL"},
      {"measurement": "Pk Serum V", "setting": "[2]; [15]", "result": "252 ng/mL and 227 ng/mL and 423 ng/mL and 906 ng/mL and 213 ng/mL and 368 ng/mL and 144 ng/mL"},
      {"measurement": "AUC Serum V", "setting": "[2]; [16]", "result": "8695 (ng/mL)days and 8328 (ng/mL)days and 15779 (ng/mL)days and 26713 (ng/mL)days and 8041 (ng/mL)days and 11412 (ng/mL)days and 4781 (ng/mL)days"},
      {"measurement": "AUC Serum V", "setting": "[2]; [17]", "result": "11965 ± 7340 (ng/mL)days"},
      {"measurement": "Ser V t1/2", "setting": "[2]; [17]", "result": "4.6 ± 2.5", "unit": "days"},
      {"measurement": "ratio of serum AUC to whole blood AUC, mean value", "setting": "[2]; 100 mg dose group", "result": "1.65±0.32 (ng/mL)days"},
      {"measurement": "fold increase in steady state serum V concentration", "setting": "[2]; 25 to 50 mg dose groups", "result": 4, "unit": "fold"},
      {"measurement": "fold increase in steady state serum V concentration", "setting": "[2]; 50 to 100 mg dose groups", "result": 5, "unit": "fold"},
      {"measurement": "Pk Blood V", "setting": "[3]; [10]", "result": "85 ± 54", "unit": "ng/mL"},
      {"measurement": "SS Blood V", "setting": "[3]; [10]", "result": "65 ± 39", "unit": "ng/mL"},
      {"measurement": "Pk Blood V", "setting": "[3]; [11]", "result": "163 ng/mL and 26 ng/mL and 109 ng/mL and 50 ng/mL and 75 ng/mL"},
      {"measurement": "Bld V t1/2", "setting": "[3]; 50 mg V/day oral as VOSO4, decline phase, individual patient", "result": "10.0 days and 2.9 days and 4.4 days and 3.9 days and 6.7 days"},
      {"measurement": "AUC Blood V", "setting": "[3]; [12]", "result": "3762 (ng/mL)days and 701 (ng/mL)days and 3474 (ng/mL)days and 2025 (ng/mL)days and 1788 (ng/mL)days"},
      {"measurement": "AUC Blood V", "setting": "[3]; [13]", "result": "2351 ± 1264 (ng/mL)days"},
      {"measurement": "Bld V t1/2", "setting": "[3]; [13]", "result": "5.6 ± 2.8", "unit": "days"},
      {"measurement": "Pk Blood V", "setting": "[3]; [14]", "result": "201 ± 200", "unit": "ng/mL"},
      {"measurement": "SS Blood V", "setting": "[3]; [14]", "result": "205 ± 164", "unit": "ng/mL"},
      {"measurement": "Pk Blood V", "setting": "[3]; [15]", "result": "136 ng/mL and 132 ng/mL and 264 ng/mL and 654 ng/mL and 95 ng/mL and 225 ng/mL"},
      {"measurement": "Bld V t1/2", "setting": "[3]; 100 mg V/day oral as VOSO4, decline phase, individual patient", "result": "4.0 days and 4.3 days and 7.2 days and 6.1 days and 2.1 days and 3.0 days and 8.7 days"},
      {"measurement": "AUC Blood V", "setting": "[3]; [16]", "result": "5648 (ng/mL)days and 5863 (ng/mL)days and 10552 (ng/mL)days and 20245 (ng/mL)days and 3741 (ng/mL)days and 6998 (ng/mL)days and 2341 (ng/mL)days"},
      {"measurement": "AUC Blood V", "setting": "[3]; [17]", "result": "7912 ± 6023 (ng/mL)days"},
      {"measurement": "Bld V t1/2", "setting": "[3]; [17]", "result": "5.1 ± 2.4", "unit": "days"},
      {"measurement": "Mean Urine [V] at Steady State", "setting": "[4]; [9]", "result": 54, "unit": "ng/mL"},
      {"measurement": "Mean Urine [V] at Steady State", "setting": "[4]; 25 mg V/day oral as VOSO4, individual patient", "result": "60 ng/mL and 47 ng/mL"},
      {"measurement": "24 hour urinary V output at steady state", "setting": "[4]; 50 mg V group, oral vanadyl sulfate", "result": "0.18 ± 0.24", "unit": "mg"},
      {"measurement": "Mean Urine [V] at Steady State", "setting": "[4]; [13]", "result": "59 ± 80", "unit": "ng/mL"},
      {"measurement": "Mean Urine [V] at Steady State", "setting": "[4]; 50 mg V/day oral as VOSO4, individual patient", "result": "215 ng/mL and 29 ng/mL and 165 ng/mL and 18 ng/mL and 22 ng/mL"},
      {"measurement": "24 hour urinary V output at steady state", "setting": "[4]; 100 mg V group, oral vanadyl sulfate", "result": "0.97 ± 0.84", "unit": "mg"},
      {"measurement": "Mean Urine [V] at Steady State", "setting": "[4]; [17]", "result": "654 ± 705", "unit": "ng/mL"},
      {"measurement": "Mean Urine [V] at Steady State", "setting": "[4]; 100 mg V/day oral as VOSO4, individual patient", "result": "412 ng/mL and 468 ng/mL and 457 ng/mL and 2199 ng/mL and 207 ng/mL and 703 ng/mL and 135 ng/mL"},
      {"measurement": "absorbed fraction of the administered V", "setting": "[4]; 16 type 2 diabetic patients, oral vanadyl sulfate", "result": "about 1%"},
      {"measurement": "absorption of the administered dose", "setting": "[4]; 50 and 100 mg V groups, estimated from steady state urinary output", "result": "≤ 1", "unit": "%"},
      {"measurement": "V excreted", "setting": "[4]; [18]", "result": "approximately 1 mg V per day"},
      {"measurement": "absorption of V entering the GI tract", "setting": "[4]; [18]", "result": 1, "unit": "%"},
      {"measurement": "absorption of V, of the daily dose", "setting": "[4]; three doses of V used (25, 50, 100 mg/day)", "result": "less than 1%"},
      {"measurement": "patients with improved responses for all three variables", "setting": "[5]; of the 5 patients receiving 50 mg V/day", "result": 2},
      {"measurement": "patients who responded well for all three variables", "setting": "[5]; [19]", "result": "three"},
      {"measurement": "patients who responded well for two variables", "setting": "[5]; [19]", "result": "four"},
      {"measurement": "adverse symptoms", "setting": "[6]", "result": "symptoms of gastrointestinal distress"},
      {"measurement": "patients with improved fasting blood glucose", "setting": "[7]", "result": "approximately 50%"}
    ]},
    {"smiles": "O=S(=O)([O-])[O-].[O]=[V+2]", "note": "[vanadyl]", "values": [
      {"measurement": "half time of single exponential decline (majority of the dose)", "setting": "[1]", "result": 24, "unit": "h"}
    ]}
  ]
}
